From ChEMBL document CHEMBL4414643, “Pharmacokinetics of Phytocannabinoid Acids and Anticonvulsant Effect of Cannabidiolic Acid in a Mouse Model of Dravet Syndrome” (J Nat Prod, 2019)

Legend:
[1] = Ratio of drug level in anesthetized C57BL/6J mouse brain to plasma at 5 mg/kg, ip administered as single dose measured upto 240 mins by LC-MS/MS analysis; type: ADME, organism-based; settings: read-out: BPR
How it was run: (§1)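 Male and female mice (C57BL/6J or C57BL/6J x 129 F1), postnatal days 21-28, single i.p. injection at 10 mL/kg in vegetable oil or ethanol–Tween 80–saline (1:1:18). Blood taken by cardiac puncture under isoflurane at time points 15–240 min. Plasma and PBS brain homogenate extracted with ice-cold acetonitrile, diazepam internal standard, quantified by LC-MS/MS. Mean concentrations per time point (n = 3-5); noncompartmental analysis.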

[2] = Half life in anesthetized C57BL/6J mouse brain at 5 mg/kg, ip administered as single dose measured upto 240 mins by LC-MS/MS analysis; type: ADME, organism-based; how it was run: as §1
[3] = Drug metabolism in brain of anesthetized C57BL/6J mouse assessed as decrease in decarboxylation of parent compound at 5 mg/kg, ip by LC-MS/MS analysis; type: ADME, organism-based; settings: in vivo
How it was run: (§2)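 Mice aged 21-28 days postnatal received one i.p. dose (10 mL/kg), and plasma and brain were sampled at 15–240 min. Decarboxylated neutral cannabinoids were measured by LC-MS/MS against known standards, alongside the parent acid.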

[4] = Drug metabolism in plasma of anesthetized C57BL/6J mouse assessed as decrease in decarboxylation of parent compound at 5 mg/kg, ip by LC-MS/MS analysis; type: ADME, organism-based; settings: in vivo; how it was run: as §2
[5] = Partition coefficient, log P of compound; type: physicochemical; settings: octanol/water
[6] = Half life in anesthetized C57BL/6J mouse plasma at 5 mg/kg, ip administered as single dose measured upto 240 mins by LC-MS/MS analysis; type: ADME, organism-based; how it was run: as §1
[7] = AUC in anesthetized C57BL/6J mouse brain at 5 mg/kg, ip administered as single dose measured upto 240 mins by LC-MS/MS analysis; type: ADME, organism-based; design: time < 4 hr, dose 5 mg/kg, route intraperitoneal; how it was run: as §1
[8] = Tmax in anesthetized C57BL/6J mouse plasma at 5 mg/kg, ip administered as single dose measured upto 240 mins by LC-MS/MS analysis; type: ADME, organism-based; how it was run: as §1
[9] = AUC in anesthetized C57BL/6J mouse plasma at 5 mg/kg, ip administered as single dose measured upto 240 mins by LC-MS/MS analysis; type: ADME, organism-based; design: dose 5 mg/kg, time < 4 hr, route intraperitoneal; how it was run: as §1
[10] = Dissociation constant, pKa of compound; type: physicochemical
[11] = Tmax in anesthetized C57BL/6J mouse brain at 5 mg/kg, ip administered as single dose measured upto 240 mins by LC-MS/MS analysis; type: ADME, organism-based; how it was run: as §1
[12] = Cmax in anesthetized C57BL/6J mouse plasma at 5 mg/kg, ip administered as single dose measured upto 240 mins by LC-MS/MS analysis; type: ADME, organism-based; design: dose 5 mg/kg, route intraperitoneal; how it was run: as §1
[13] = Cmax in anesthetized C57BL/6J mouse brain at 5 mg/kg, ip administered as single dose measured upto 240 mins by LC-MS/MS analysis; type: ADME, organism-based; design: dose 5 mg/kg, route intraperitoneal; how it was run: as §1
[14] = Drug metabolism in brain of anesthetized C57BL/6J mouse at 10 mg/kg, ip by LC-MS/MS analysis; type: ADME, organism-based; settings: in vivo; how it was run: as §2
[15] = Drug uptake in plasma of anesthetized C57BL/6J mouse at 10 mg/kg, ip by LC-MS/MS analysis; type: ADME, organism-based; settings: in vivo; how it was run: as §2
[16] = Half life in anesthetized C57BL/6J mouse brain at 10 mg/kg, ip administered as single dose measured upto 240 mins by LC-MS/MS analysis; type: ADME, organism-based; how it was run: as §1
[17] = Tmax in anesthetized C57BL/6J mouse plasma at 10 mg/kg, ip administered as single dose measured upto 240 mins by LC-MS/MS analysis; type: ADME, organism-based; how it was run: as §1
[18] = Tmax in anesthetized C57BL/6J mouse brain at 10 mg/kg, ip administered as single dose measured upto 240 mins by LC-MS/MS analysis; type: ADME, organism-based; how it was run: as §1
[19] = Cmax in anesthetized C57BL/6J mouse plasma at 10 mg/kg, ip administered as single dose measured upto 240 mins by LC-MS/MS analysis; type: ADME, organism-based; design: dose 10 mg/kg, route intraperitoneal; how it was run: as §1
[20] = Cmax in anesthetized C57BL/6J mouse brain at 10 mg/kg, ip administered as single dose measured upto 240 mins by LC-MS/MS analysis; type: ADME, organism-based; design: dose 10 mg/kg, route intraperitoneal; settings: in vivo, 4 h; how it was run: as §1
[21] = AUC in anesthetized C57BL/6J mouse plasma at 10 mg/kg, ip administered as single dose measured upto 240 mins by LC-MS/MS analysis; type: ADME, organism-based; design: time < 4 hr, dose 10 mg/kg, route intraperitoneal; how it was run: as §1
[22] = Half life in anesthetized C57BL/6J mouse plasma at 10 mg/kg, ip administered as single dose measured upto 240 mins by LC-MS/MS analysis; type: ADME, organism-based; how it was run: as §1
[23] = Ratio of drug level in anesthetized C57BL/6J mouse brain to plasma at 10 mg/kg, ip administered as single dose measured upto 240 mins by LC-MS/MS analysis; type: ADME, organism-based; settings: read-out: BPR; how it was run: as §1
[24] = Drug uptake in plasma of anesthetized C57BL/6J mouse assessed as purity of compound at 10 mg/kg, ip by LC-MS/MS analysis; type: ADME, organism-based; settings: in vivo; how it was run: as §2

Structure (SMILES)	Drug metabolism [3]	Drug metabolism [4]	logP [5]	half-life [6]	Tmax [8]	AUC at 4 h [9]	pKa [10]	Cmax [12]	further results
C=C(C)[C@@H]1CCC(C)=C[C@H]1c1c(O)cc(CCC)c(C(=O)O)c1O	Metabolite_Notdetected	Metabolite_Notdetected	5.94	49 min	15 min	24800 ng·h/mL	2.91	21000 ng/mL	Kp at 4 h [1]: 0.02; half-life [2]: 19 min; AUC at 4 h [7]: 550 ng·h/mL; Tmax [11]: 30 min; Cmax ([13]; C57BL/6J, brain, read-out: Cmax): 800 ng/mL
CCCc1cc(O)c(C/C=C(\C)CCC=C(C)C)c(O)c1C(=O)O	–	–	6.46	–	–	–	2.92	–	Drug metabolism [14]: Metabolite_Notdetected; Drug uptake [15]: 0.2%; half-life [16]: 29 min; Tmax [17]: 15 min; Tmax [18]: 90 min; Cmax [19]: 34400 ng/mL; Cmax [20]: 3.8 ng/mg; AUC at 4 h [21]: 199000 ng·h/mL; half-life [22]: 204 min; Kp at 4 h [23]: 0.04; Drug uptake [24]: 97%
CCCCCc1cc2c(c(O)c1C(=O)O)C=CC(C)(CCC=C(C)C)O2 (stereo not given)	Metabolite_Notdetected	Metabolite_Notdetected	6.91	24 min	30 min	2880 ng·h/mL	2.87	3300 ng/mL	Cmax ([13]; in vivo, 4 h, BLD = below limit of detection): Bld
